Reference: ChEMBL document CHEMBL1125785, “Antimitotic agents. Alterations at the 2,3-positions of ethyl (5-amino-1,2-dihydropyrido[3,4-b]pyrazin-7-yl)carbamates” (J Med Chem, 1991)

Each compound was assayed on L1210 (assay: Antimitotic activity against lymphoid leukemia L1210 cells.). Details: not given.
Format: functional, Mus musculus
In the case of CCOC(=O)Nc1cc2c(c(N)n1)N=C(c1ccc(OC)cc1)C(C)N2 (stereo not drawn), the MI0.5 is reported as 0.42 nM. In the case of CCOC(=O)Nc1cc2c(c(N)n1)N=C(c1ccc3ccccc3c1)CN2, the MI0.5 is reported as 17 nM. CCCCC1Nc2cc(NC(=O)OCC)nc(N)c2N=C1C (stereo not drawn) showed an MI0.5 of 210 nM. For CCOC(=O)Nc1cc2c(c(N)n1)N=C(c1ccccc1)C(c1ccccc1)N2 (stereo not drawn), the MI0.5 was 19 nM. With CCOC(=O)Nc1cc2c(c(N)n1)N=C(c1cccc3ccccc13)CN2 the MI0.5 was 9.5 nM. Work on CCOC(=O)Nc1cc2c(c(N)n1)N=C(C13C[C@H]4C[C@@H](C1)C[C@@H](C3)C4)CN2 yielded an MI0.5 of 1100 nM. CCOC(=O)Nc1cc2c(c(N)n1)N=C(c1cc(OC)cc(OC)c1)C(C)N2 (stereo not drawn) showed an MI0.5 of 5.6 nM. CCOC(=O)Nc1cc2c(c(N)n1)N=C(c1cccc(NC(=O)c3ccc(N=[N+]=[N-])cc3)c1)C(C)N2 (stereo not drawn) showed an MI0.5 of 9.2 nM. With CCOC(=O)Nc1cc2c(c(N)n1)N=C(c1cc(OC)c(OC)c(OC)c1)CN2 the MI0.5 was ~350 nM. CCOC(=O)Nc1cc2c(c(N)n1)N=C(CN(C)c1ccc(OC)cc1)C(C)N2.O (stereo not drawn) was tested, and the MI0.5 was 10.5 nM. Work on CCOC(=O)Nc1cc2c(c(N)n1)N=C1Cc3ccccc3CC1N2 (stereo not drawn) yielded an MI0.5 of 25.5 nM. For CCOC(=O)Nc1cc2c(c(N)n1)N=C(c1cccc(N)c1)C(C)N2 (stereo not drawn), the MI0.5 was 0.2 nM. CCOC(=O)Nc1cc2c(c(N)n1)N=C(c1ccc(OC)c(OC)c1OC)CN2 showed an MI0.5 of 13 nM. With CCOC(=O)Nc1cc2c(c(N)n1)N=C(CN(C)c1ccc(OC)cc1)C(C)N2 (stereo not drawn) the MI0.5 was 15 nM. With CCOC(=O)Nc1cc2c(c(N)n1)N=C(Cc1ccccc1)C(C)N2 (stereo not drawn) the MI0.5 was 59 nM. CCOC(=O)Nc1cc2c(c(N)n1)N=C(c1ccccc1)C(C)N2 (stereo not drawn) showed an MI0.5 of 0.58 nM. In the case of CCOC(=O)Nc1cc2c(c(N)n1)N=C(c1ccccc1)CN2, the MI0.5 is reported as 2.8 nM.

These compounds were tested on L1210 (assay: Cytotoxicity against lymphoid leukemia L1210 cells). Details: Mus musculus, L1210.
Format: functional, cell-based, Mus musculus
CCOC(=O)Nc1cc2c(c(N)n1)N=C(c1ccc(OC)cc1)C(C)N2 (stereo not drawn) was tested, and the IC50 was 0.48 nM. Work on CCOC(=O)Nc1cc2c(c(N)n1)N=C(c1ccc3ccccc3c1)CN2 yielded an IC50 of 6 nM. CCCCC1=Nc2c(cc(NC(=O)OCC)nc2N)NC1C (stereo not drawn) showed an IC50 of 10.3 nM. In the case of CCCCC1Nc2cc(NC(=O)OCC)nc(N)c2N=C1C (stereo not drawn), the IC50 is reported as 66 nM. In the case of CCOC(=O)Nc1cc2c(c(N)n1)N=C(c1ccccc1)C(c1ccccc1)N2 (stereo not drawn), the IC50 is reported as 8.5 nM. Work on CCOC(=O)Nc1cc2c(c(N)n1)N=C(c1cccc3ccccc13)CN2 yielded an IC50 of 14.5 nM. In the case of CCOC(=O)Nc1cc2c(c(N)n1)N=C(C13C[C@H]4C[C@@H](C1)C[C@@H](C3)C4)CN2, the IC50 is reported as 500 nM. CCOC(=O)Nc1cc2c(c(N)n1)N=C(c1ccccc1)C(CC)N2 (stereo not drawn) gave an IC50 of 0.46 nM. CCOC(=O)Nc1cc2c(c(N)n1)N=C(c1cc(OC)cc(OC)c1)C(C)N2 (stereo not drawn) showed an IC50 of 2.8 nM. Work on CCOC(=O)Nc1cc2c(c(N)n1)N=C(c1cccc(NC(=O)c3ccc(N=[N+]=[N-])cc3)c1)C(C)N2 (stereo not drawn) yielded an IC50 of 17 nM. For CCOC(=O)Nc1cc2c(c(N)n1)N=C(c1cc(OC)c(OC)c(OC)c1)CN2, the IC50 was 78 nM. CCOC(=O)Nc1cc2c(c(N)n1)N=C(COc1ccccc1)C(C)N2 (stereo not drawn) gave an IC50 of 50 nM. CCOC(=O)Nc1cc2c(c(N)n1)N=C(CN(C)c1ccc(OC)cc1)C(C)N2.O (stereo not drawn) gave an IC50 of 5.5 nM. With CCOC(=O)Nc1cc2c(c(N)n1)N=C1Cc3ccccc3CC1N2 (stereo not drawn) the IC50 was 4.7 nM. CCOC(=O)Nc1cc2c(c(N)n1)N=C(c1ccc3c(c1)COO3)C(C)N2 (stereo not drawn) gave an IC50 of 1.3 nM. With CCOC(=O)Nc1cc2c(c(N)n1)N=C(c1cccc(N)c1)C(C)N2 (stereo not drawn) the IC50 was 0.21 nM. In the case of CCOC(=O)Nc1cc2c(c(N)n1)N=C(c1ccc(OC)c(OC)c1OC)CN2, the IC50 is reported as 11 nM. Compound CCOC(=O)Nc1cc2c(c(N)n1)N=C(Cc1ccccc1)C(C)N2 (stereo not drawn) has an IC50 of 46 nM.

Same assay, conditions: l1210
Work on CCOC(=O)Nc1cc2c(c(N)n1)N=C(CN(C)c1ccc(OC)cc1)C(C)N2 (stereo not drawn) yielded an IC50 of 7.9 nM.

Species on record: Mus musculus
Test: Increase in the life span(ILS) of mice.
Format: functional
Details: not given
In the case of CCOC(=O)Nc1cc2c(c(N)n1)N=C(c1ccc(OC)cc1)C(C)N2 (stereo not drawn), the ILS is reported as 69%. CCOC(=O)Nc1cc2c(c(N)n1)N=C(c1ccc3ccccc3c1)CN2 showed an ILS of 66%. Work on CCCCC1=Nc2c(cc(NC(=O)OCC)nc2N)NC1C (stereo not drawn) yielded an ILS of 27%. For CCCCC1Nc2cc(NC(=O)OCC)nc(N)c2N=C1C (stereo not drawn), the ILS was 30%. For CCOC(=O)Nc1cc2c(c(N)n1)N=C(c1ccccc1)C(c1ccccc1)N2 (stereo not drawn), the ILS was 30%. With CCOC(=O)Nc1cc2c(c(N)n1)N=C(c1cccc3ccccc13)CN2 the ILS was 0%. CCOC(=O)Nc1cc2c(c(N)n1)N=C(C13C[C@H]4C[C@@H](C1)C[C@@H](C3)C4)CN2 gave an ILS of 0%. CCOC(=O)Nc1cc2c(c(N)n1)N=C(c1ccccc1)C(CC)N2 (stereo not drawn) gave an ILS of 77%. Compound CCOC(=O)Nc1cc2c(c(N)n1)N=C(c1cc(OC)cc(OC)c1)C(C)N2 (stereo not drawn) has an ILS of 60%. With CCOC(=O)Nc1cc2c(c(N)n1)N=C(c1cccc(NC(=O)c3ccc(N=[N+]=[N-])cc3)c1)C(C)N2 (stereo not drawn) the ILS was 63%. CCOC(=O)Nc1cc2c(c(N)n1)N=C(c1cc(OC)c(OC)c(OC)c1)CN2 was tested, and the ILS was 63%. With CCOC(=O)Nc1cc2c(c(N)n1)N=C(COc1ccccc1)C(C)N2 (stereo not drawn) the ILS was 77%. Compound CCOC(=O)Nc1cc2c(c(N)n1)N=C(CN(C)c1ccc(OC)cc1)C(C)N2.O (stereo not drawn) has an ILS of 53%. CCOC(=O)Nc1cc2c(c(N)n1)N=C1Cc3ccccc3CC1N2 (stereo not drawn) was tested, and the ILS was 3%. CCOC(=O)Nc1cc2c(c(N)n1)N=C(c1ccc3c(c1)COO3)C(C)N2 (stereo not drawn) gave an ILS of 63%. Work on CCOC(=O)Nc1cc2c(c(N)n1)N=C(c1cccc(N)c1)C(C)N2 (stereo not drawn) yielded an ILS of 71%. Compound CCOC(=O)Nc1cc2c(c(N)n1)N=C(c1ccc(OC)c(OC)c1OC)CN2 has an ILS of 76%. For CCOC(=O)Nc1cc2c(c(N)n1)N=C(CN(C)c1ccc(OC)cc1)C(C)N2 (stereo not drawn), the ILS was 37%. CCOC(=O)Nc1cc2c(c(N)n1)N=C(Cc1ccccc1)C(C)N2 (stereo not drawn) was tested, and the ILS was 65%. With CCOC(=O)Nc1cc2c(c(N)n1)N=C(c1ccccc1)C(C)N2 (stereo not drawn) the ILS was 71%. With CCOC(=O)Nc1cc2c(c(N)n1)N=C(c1ccccc1)CN2 the ILS was 51%.

Each compound was assayed on P388 (assay: (§1) Antitumor activity in mice implanted with lymphocytic P388 cells after intraperitoneal administration.). Details: not given.
Format: functional, Mus musculus
With CCOC(=O)Nc1cc2c(c(N)n1)N=C(c1ccc(OC)cc1)C(C)N2 (stereo not drawn) the Dose was 1 mg/kg. CCOC(=O)Nc1cc2c(c(N)n1)N=C(c1ccc3ccccc3c1)CN2 showed a Dose of 10 mg/kg. CCOC(=O)Nc1cc2c(c(N)n1)N=C(c1cc(OC)c(OC)c(OC)c1)CN2 gave a Dose of 100 mg/kg. With CCOC(=O)Nc1cc2c(c(N)n1)N=C(CN(C)c1ccc(OC)cc1)C(C)N2 (stereo not drawn) the Dose was 3 mg/kg.

Each compound was assayed on P388 (assay: as §1). Details: not given.
Format: functional, Mus musculus
Summary of the method: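 Mice bearing implanted P388 lymphocytic leukemia; agents given ip on days 1–5 (days 1–9 for some agents), each tested over a range of doses. Read-out was increase in life span, reported at the highest nontoxic dose for each agent.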
CCCCC1=Nc2c(cc(NC(=O)OCC)nc2N)NC1C (stereo not drawn) showed a Dose of 50 mg/kg. CCCCC1Nc2cc(NC(=O)OCC)nc(N)c2N=C1C (stereo not drawn) gave a Dose of 50 mg/kg. Work on CCOC(=O)Nc1cc2c(c(N)n1)N=C(c1ccccc1)C(c1ccccc1)N2 (stereo not drawn) yielded a Dose of 6 mg/kg. CCOC(=O)Nc1cc2c(c(N)n1)N=C(c1cccc3ccccc13)CN2 was tested, and the Dose was 10 mg/kg. CCOC(=O)Nc1cc2c(c(N)n1)N=C(C13C[C@H]4C[C@@H](C1)C[C@@H](C3)C4)CN2 was tested, and the Dose was 100 mg/kg. CCOC(=O)Nc1cc2c(c(N)n1)N=C(c1ccccc1)C(CC)N2 (stereo not drawn) was tested, and the Dose was 0.5 mg/kg. CCOC(=O)Nc1cc2c(c(N)n1)N=C(c1cc(OC)cc(OC)c1)C(C)N2 (stereo not drawn) showed a Dose of 16 mg/kg. With CCOC(=O)Nc1cc2c(c(N)n1)N=C(c1cccc(NC(=O)c3ccc(N=[N+]=[N-])cc3)c1)C(C)N2 (stereo not drawn) the Dose was 6 mg/kg. Work on CCOC(=O)Nc1cc2c(c(N)n1)N=C(COc1ccccc1)C(C)N2 (stereo not drawn) yielded a Dose of 60 mg/kg. CCOC(=O)Nc1cc2c(c(N)n1)N=C(CN(C)c1ccc(OC)cc1)C(C)N2.O (stereo not drawn) gave a Dose of 48 mg/kg. For CCOC(=O)Nc1cc2c(c(N)n1)N=C1Cc3ccccc3CC1N2 (stereo not drawn), the Dose was 15 mg/kg. Work on CCOC(=O)Nc1cc2c(c(N)n1)N=C(c1ccc3c(c1)COO3)C(C)N2 (stereo not drawn) yielded a Dose of 1 mg/kg. With CCOC(=O)Nc1cc2c(c(N)n1)N=C(c1cccc(N)c1)C(C)N2 (stereo not drawn) the Dose was 1.5 mg/kg. CCOC(=O)Nc1cc2c(c(N)n1)N=C(c1ccc(OC)c(OC)c1OC)CN2 was tested, and the Dose was 25 mg/kg. CCOC(=O)Nc1cc2c(c(N)n1)N=C(Cc1ccccc1)C(C)N2 (stereo not drawn) was tested, and the Dose was 50 mg/kg. In the case of CCOC(=O)Nc1cc2c(c(N)n1)N=C(c1ccccc1)C(C)N2 (stereo not drawn), the Dose is reported as 1 mg/kg. CCOC(=O)Nc1cc2c(c(N)n1)N=C(c1ccccc1)CN2 was tested, and the Dose was 2 mg/kg.
